What was measured:
[1] = target: T1, Replicase polyprotein 1ab (Severe acute respiratory syndrome coronavirus 2, UniProt P0DTD1); test: Inhibition of His6-tagged SARS-CoV-2 main protease expressed in Escherichia coli BL21 (DE3) using DABCYL-KTSAVLQ1SGFRKM-E(EDANS)-NH2 as substrate preincubated for 15 mins followed by substrate addition by FRET analysis
Outline: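 Inhibitor preincubated 15 min at 30 °C, then dabcyl-edans substrate added. Fluorescence followed at 90 s intervals. […] Three independent experiments.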

[2] = target: Replicase polyprotein 1ab (Severe acute respiratory syndrome coronavirus 2) (UniProt P0DTD1); test: Inhibition of His6-tagged SARS-CoV-2 main protease expressed in Escherichia coli BL21 (DE3) assessed as residual enzyme activity using DABCYL-KTSAVLQ1SGFRKM-E(EDANS)-NH2 as substrate at 50 uM preincubated for 15 mins followed by substrate addition by FRET analysis
Outline: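 Compound at 50 µM preincubated 15 min at 30 °C before dabcyl-edans peptide added. Fluorescence read every 90 s for about 2.5 h, baseline subtracted.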

[3] = target: T1, Replicase polyprotein 1ab; test: Inhibition of His6-tagged SARS-CoV-2 main protease expressed in Escherichia coli BL21 (DE3) using DABCYL-KTSAVLQ1SGFRKM-E(EDANS)-NH2 as substrate preincubated for 15 mins followed by substrate addition in presence of Triton-X by FRET analysis

Structure (SMILES): O=C1OCCN1C(=O)C(Cc1ccco1)Sc1nc2ccc(O)cc2n1Cc1ccccc1 (configuration not stated)
- IC50 [1]: 55.8 µM

Structure (SMILES): O=C1OCCN1C(=O)C(Cc1ccco1)Sc1nc2cc(Cl)c(O)cc2n1Cc1ccccc1 (configuration not stated)
- IC50 [1]: 46.1 µM

Structure (SMILES): O=C1OCCN1C(=O)C(Cc1ccco1)Sc1nc2ccc(Cl)cc2n1Cc1ccccc1 (configuration not stated)
- IC50 [1]: 52.9 µM

Structure (SMILES): COc1cc2c(cc1Cl)nc(SCC(=O)N1CCOC1=O)n2Cc1ccccc1
- IC50 [1]: 52.5 µM

Structure (SMILES): O=C1NCCN1C(=O)C(Cc1ccccc1)Sc1nc2cc(Cl)ccc2n1Cc1ccccc1 (configuration not stated)
- IC50 [1]: 29.9 µM

Structure (SMILES): CC(C)(C)c1ccc2c(c1)nc(SC(Cc1ccccc1)C(=O)N1CCOC1=O)n2Cc1ccccc1 (configuration not stated)
- IC50 [1]: 29.5 µM

Structure (SMILES): COc1ccc2nc(SC(Cc3ccco3)C(=O)N3CCOC3=O)n(Cc3ccccc3)c2c1 (configuration not stated)
- IC50 [1]: 53.9 µM

Structure (SMILES): O=C1OCCN1C(=O)C(Cc1ccccc1)Sc1nc2cc(Cl)ccc2n1Cc1ccccc1 (configuration not stated)
- IC50 [1]: 26.7 µM

Structure (SMILES): O=C(CSc1nc2cc(Cl)c(O)cc2n1Cc1ccccc1)N1CCOC1=O
- IC50 [1]: 35.8 µM

Structure (SMILES): CC(C)(C)c1ccc2c(c1)nc(SCC(=O)N1CCOC1=O)n2Cc1ccccc1
- IC50 [1]: 35.1 µM

Structure (SMILES): COc1cc2c(cc1Cl)nc(SC(Cc1ccco1)C(=O)N1CCOC1=O)n2Cc1ccccc1 (configuration not stated)
- IC50 [1]: 27.7 µM

Structure (SMILES): O=C(CSc1nc2cc(Cl)ccc2n1Cc1ccccc1)N1CCNC1=O
- Activity [2]: 50%
- IC50 [3]: 24.2 µM
- IC50 [1]: 24.2 µM

Structure (SMILES): Cc1ccc2c(c1)nc(SC(Cc1ccccc1)C(=O)N1CCNC1=O)n2Cc1ccccc1 (configuration not stated)
- IC50 [1]: 32.4 µM

Structure (SMILES): O=C(CSc1nc2cc(Cl)c(Cl)cc2n1Cc1ccccc1)N1CCOC1=O
- IC50 [1]: 29.5 µM

Structure (SMILES): O=C1OCCN1C(=O)C(Cc1ccco1)Sc1nc2cc(Cl)c(Cl)cc2n1Cc1ccccc1 (configuration not stated)
- IC50 [1]: 30.8 µM

Structure (SMILES): O=C1OCCN1C(=O)C(Cc1ccco1)Sc1nc2cc(Cl)ccc2n1Cc1ccccc1 (configuration not stated)
- IC50 [1]: 14.9 µM

Structure (SMILES): Cc1ccc2c(c1)nc(SC(Cc1ccccc1)C(=O)N1CCOC1=O)n2Cc1ccccc1 (configuration not stated)
- IC50 [1]: 36.5 µM

Structure (SMILES): O=C(CSc1nc2cc(Cl)ccc2n1Cc1ccccc1)N1CCOC1=O
- IC50 [1]: 62.2 µM

Structure (SMILES): COCCn1c(C(=O)NCC(O)c2ccccc2)nc2ccccc2c1=O (configuration not stated)
- Activity [2]: 50%
- IC50 [3]: 54 µM

— ChEMBL document CHEMBL5113451, “Discovery of 2-thiobenzimidazoles as noncovalent inhibitors of SARS-CoV-2 main protease” (Bioorg Med Chem Lett, 2022)
